The list is not random: actives were taken first. Their share in the collection is about 1.9%.
M5 PAM: human M5 muscarinic receptor positive allosteric modulators, primary screen, CHO-K1 cells, Fluo-8 calcium fluorescence; Muscarinic acetylcholine receptor M5 (Homo sapiens), P08912; CHO-K1 hM5, ACh EC20 PAM; 0% = ACh EC20, 100% = ACh EC100; activation, % at 3 µM; hit rate 0.3% among 360,000; AID 624038, 2012;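 active = activation above the run cutoff, the mean activation of all test compounds plus 3 SD, cut at about 18% in these data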
Target sequence (P08912 whole entry, looked up): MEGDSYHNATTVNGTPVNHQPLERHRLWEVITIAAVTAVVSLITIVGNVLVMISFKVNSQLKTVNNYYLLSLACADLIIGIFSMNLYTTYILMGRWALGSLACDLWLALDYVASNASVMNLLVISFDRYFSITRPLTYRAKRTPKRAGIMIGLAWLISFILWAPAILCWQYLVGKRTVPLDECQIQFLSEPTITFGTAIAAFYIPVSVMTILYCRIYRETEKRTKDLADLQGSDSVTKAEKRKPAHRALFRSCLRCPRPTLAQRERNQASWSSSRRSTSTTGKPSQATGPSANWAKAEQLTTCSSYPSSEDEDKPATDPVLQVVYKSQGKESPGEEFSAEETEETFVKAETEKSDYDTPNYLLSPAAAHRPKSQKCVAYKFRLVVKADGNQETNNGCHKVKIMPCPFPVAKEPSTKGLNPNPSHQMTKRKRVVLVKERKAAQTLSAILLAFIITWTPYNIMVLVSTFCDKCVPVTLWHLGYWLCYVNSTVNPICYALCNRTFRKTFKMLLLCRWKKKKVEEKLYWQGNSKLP
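System: CHO-K1 cell line with stable human muscarinic M5 receptor expression | Also added: EC20 acetylcholine as agonist stimulus | Compound: One concentration, 3 µM final (nominal) | Timing: Fluo-8 loading 80 min at 37 °C plus 30 min room temperature | Measured by: Fluo-8 calcium dye fluorescence, kinetic read | Read-out basis: % activation, ACh-normalized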
CHRM4 agonist: human M4 muscarinic receptor agonists, primary screen, CHO-K1 cells, Fluo-8 calcium fluorescence; Muscarinic acetylcholine receptor M4 (Homo sapiens), P08173; CHO-K1 hM4/Gqi5; vehicle 0%, full acetylcholine response 100%; activation, % at 3 µM; hit rate 0.14% among 360,000; AID 624127, 2012;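 active = activation above the run mean over all test wells plus 3 SD, cut at about 32% in these data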;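 note: peak over basal fluorescence ratio per well then scaled between controls; 0% = DMSO wells and 100% = acetylcholine at EC100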
M4 antag: human M4 muscarinic receptor antagonists, primary screen, CHO cells, Fluo-8 calcium fluorescence. Muscarinic acetylcholine receptor M4 (Homo sapiens), P08173. CHO-hM4 cells, ACh EC80. AID 624125, 2012. hit rate 0.73% among 360,000. inhibition, % at 3 µM;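 active = inhibition above its plate's cutoff, the mean inhibition of sample wells plus 3 SD, cut at about 27% in these data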;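 note: 0% = acetylcholine EC80 with DMSO and 100% = DMSO without agonist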
M4 PAM: human M4 muscarinic receptor positive allosteric modulators, primary screen, CHO-K1 cells, Fluo-8 calcium fluorescence; Muscarinic acetylcholine receptor M4 (Homo sapiens), P08173; CHO-K1 hM4/Gqi5, ACh EC20; 0% = ACh EC20, 100% = maximal ACh; activation, % at 3 µM; hit rate 0.4% among 360,000; AID 624126, 2012;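 active = activation above its plate's cutoff, the mean activation of sample wells plus 3 SD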
M5 antag: human M5 muscarinic receptor antagonists, primary screen, CHO cells, Fluo-8 calcium fluorescence; Muscarinic acetylcholine receptor M5 (Homo sapiens), P08912; CHO-hM5 cells, ACh EC80; inhibition, % at 3 µM; hit rate 0.59% among 360,000; AID 624040, 2012;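 active = inhibition above a per-plate cutoff, the mean of that plate's test compounds plus 3 SD, cut at about 27% in these data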;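 note: 0% = acetylcholine EC80 with DMSO and 100% = DMSO without agonist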
M5 ag: human M5 muscarinic receptor agonists, primary screen, CHO-K1 cells, Fluo-8 calcium fluorescence; CHO-K1 hM5 cells; 0% DMSO wells, 100% maximal acetylcholine response; activation, % at 3 µM; hit rate 0.19% among 360,000; AID 624037, 2012;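 active = activation above the run's mean over test compounds plus 3 SD, cut at about 23% in these data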;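 note: signal is peak over basal fluorescence ratio across the kinetic read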
The depositor's hits bear a star; + = active, no number.

SMILES	M5 PAM	CHRM4 agonist	M4 antag	M4 PAM	M5 antag	M5 ag
O=C(CN(CC1CCCO1)C(=O)CNS(=O)(=O)c1ccc(F)cc1)NCCc1ccccc1 (stereo unspecified)	3	0	-3	1	-2	-2
Nc1nc(N)c(Br)c(Nc2ccc(Cl)c(Cl)c2)n1	29*	4	-20	23	0	25*
CCOC(=O)C1CCCN(C(=S)Nc2ccc(OC)cc2)C1 (stereo unspecified)	-18	7	11	-10	7	34*
O=Nc1ccc(NO)c2ccccc12	-1	1	-3	-4	11	-10
Cc1cccc(NC(=O)C2CC2c2ccccc2)c1C (stereo unspecified)	8	0	7	-2	2	-7
CC[C@@]12C(=O)N(c3ccc(C)cc3)C(=O)N1[C@H](c1ccc(OC)cc1)[C@@H]1C(=O)N(C(C)(C)C)C(=O)[C@@H]12	0	1	1	0	7	-4
Cc1ccc(N/C(N)=N/c2nc(C)cc(C)n2)cc1	-13	22	25	-24	5	8
CCc1noc(N)c1C(=O)Nc1ccc(Cl)cc1	5	0	5	5	-5	-3
CCS(=O)(=O)c1ncc(Cl)c(C(=O)Nc2ccc(S(=O)(=O)N(C)c3ccccc3)cc2)n1	-11	14	59*	-14	18	-8
CCOc1ccccc1NC(=O)COC(=O)c1ccc2ccccc2n1	-1	1	-12	6	2	0
O=C(CN1CCCc2ccccc21)Nc1ccc(F)cc1[N+](=O)[O-]	11	-1	-12	2	-6	0
CN(C)c1ccc(C2(c3ccc(N(C)C)cc3)OC(=O)c3cc(N)ccc32)cc1	2	0	-19	4	-1	-5
Cc1oc2c(c(=O)c1C)C(=O)CC(c1ccccc1)C2 (stereo unspecified)	-2	-1	-3	7	43*	1
CC1=[N+](C)c2c(ccc3cccnc23)C1(C)C	-18	13	35*	-19	37*	2
N#C/C(=C\c1ccc(N2CCCCC2)o1)C(=O)Nc1cccc(Br)c1	-22	47*	32*	-20	59*	60*
Cc1ccc(NC(=O)COC(=O)Cn2ccc(=O)[nH]c2=O)cc1C	-1	1	0	6	14	1
CCCCCCCCN1C(=O)[C@H](CC(=O)NCCCN2CCCC2=O)C[C@@]2(C(=O)OC)CC(C)(C)CC=C12	-2	16	-21	7	9	2
Cc1ccc(NS(=O)(=O)c2ccc(C(=O)N3CCCC(C(F)(F)F)C3)cc2)cc1 (stereo unspecified)	-12	34*	14	-6	13	54*
CCOC(=O)CC1C(=O)NCCN1C(=O)COc1ccc(C(C)(C)C)cc1 (stereo unspecified)	5	2	7	2	-9	0
CCc1sc(C(=O)Nc2ccc(F)cc2C)cc1C	-1	0	2	7	1	-4
COC(=O)c1ccccc1-c1c2ccc(=N)cc-2oc2cc(N)ccc12	-46	+	101*	-20	101*	+
O=C1N[C@@H](Cc2c[nH]c3ccccc23)COC(=O)[C@@H](Cc2ccc(F)cc2)C/C=C\C[C@H]1CC(=O)N(CCO)Cc1ccccc1	-16	11	28*	5	22	1
Cc1cc(/C=N/n2cnnc2)c(C)n1-c1ccc(OCc2ccc(Cl)cc2Cl)cc1	-15	3	47*	-12	37*	-5
COc1ccc(CN(C)Cc2cc(=O)n3ccsc3n2)c(OC)c1OC	4	1	5	1	6	-3
CN(C(=O)c1cccc(NC(=O)C2CCN(C(=O)OC(C)(C)C)CC2)c1)C1CCCCC1	-13	13	-6	-9	11	-3
SMILES	M5 PAM	CHRM4 agonist	M4 antag	M4 PAM	M5 antag	M5 ag
CCN(CC)c1ccc(C=C2SC(=S)NC2=O)cc1	-37	21	10	-12	35*	72*
C=CCc1cc(C=O)cc(OC)c1OCc1ccc(C(=O)O)cc1	18	1	-4	20*	-9	-2
COc1ccc(-c2[nH]ncc2Oc2ccccc2OC)c(O)c1	-3	2	-19	19*	-2	1
CN(C(=O)COC(=O)c1ccc(Br)c(S(=O)(=O)N2CCOCC2)c1)C1CCCCC1	-15	12	-8	-3	10	6
Cc1cc(=O)[nH]c(SCC(=O)N2CCN(C(c3ccccc3)c3ccccc3)CC2)n1	-24	0	20	-17	32*	-8
COc1ccc(NC(=O)NNS(=O)(=O)c2ccc(OC)c(OC)c2)c(OC)c1	18*	2	-9	7	-25	-1
O=C(Nc1ccc(F)c(Cl)c1)c1ccc2c(c1)OCO2	6	2	-5	-1	-14	-7
COc1ccc(/C=N/NC(=O)c2ccc3ccccc3c2)cc1OS(=O)(=O)c1ccc(NC(C)=O)cc1	-17	16	28*	-17	13	1
Cc1ccc2nc(SC(C)C(=O)N3CCOCC3)[nH]c2c1 (stereo unspecified)	3	4	1	31*	7	1
CCn1c(=O)c(=O)[nH]c2cc(C(=O)NC3CCCc4ccccc43)ccc21 (stereo unspecified)	0	-2	14	36*	-1	2
COc1ccccc1NC(=O)COC(=O)c1c(C)nn(-c2ccccc2)c1C	-31	17	6	-1	17	0
Cc1csc(SCC(=O)N(C)C2CCS(=O)(=O)C2)n1 (stereo unspecified)	0	1	-2	4	-2	2
COc1ccc(NC(=O)COC(=O)c2ccc(OCc3c(C)noc3C)cc2)cc1OC	-17	7	5	-18	26	3
CC(C)c1ccc(NC(=O)Nc2nc(C(N)COCc3ccccc3)cs2)cc1 (stereo unspecified)	-2	10	14	-2	5	3
